# Laboratory results: ChEMBL document CHEMBL4145681, “Discovery of Novel Aminotetralines and Aminochromanes as Selective and Competitive Glycine Transporter 1 (GlyT1) Inhibitors” (J Med Chem, 2018)
# The source made the active and inactive calls. The rule behind the calls is not given here.
# Tests used:
# [1] = Efflux ratio in MDCK2-MDR1 cells at 1 uM incubated fro 1 hr by LC-MS/MS method; format: ADME, cell-based, Canis lupus familiaris; details: dog, MDCK-MDR1
# [2] = Clearance in rat liver microsomes at 0.5 uM incubated up to 30 mins in presence of NADPH by LC-MS/MS method; format: ADME, microsome; details: read-out: CLH
# [3] = biological target: T1, Sodium- and chloride-dependent glycine transporter 1 (Homo sapiens, UniProt P48067); assay: Displacement of [3H]N-Methyl-SSR504734 from human GlyT1c expressed in cell membranes incubated for 1 hr by liquid scintillation spectrometry
# T1 sequence (P48067 whole entry): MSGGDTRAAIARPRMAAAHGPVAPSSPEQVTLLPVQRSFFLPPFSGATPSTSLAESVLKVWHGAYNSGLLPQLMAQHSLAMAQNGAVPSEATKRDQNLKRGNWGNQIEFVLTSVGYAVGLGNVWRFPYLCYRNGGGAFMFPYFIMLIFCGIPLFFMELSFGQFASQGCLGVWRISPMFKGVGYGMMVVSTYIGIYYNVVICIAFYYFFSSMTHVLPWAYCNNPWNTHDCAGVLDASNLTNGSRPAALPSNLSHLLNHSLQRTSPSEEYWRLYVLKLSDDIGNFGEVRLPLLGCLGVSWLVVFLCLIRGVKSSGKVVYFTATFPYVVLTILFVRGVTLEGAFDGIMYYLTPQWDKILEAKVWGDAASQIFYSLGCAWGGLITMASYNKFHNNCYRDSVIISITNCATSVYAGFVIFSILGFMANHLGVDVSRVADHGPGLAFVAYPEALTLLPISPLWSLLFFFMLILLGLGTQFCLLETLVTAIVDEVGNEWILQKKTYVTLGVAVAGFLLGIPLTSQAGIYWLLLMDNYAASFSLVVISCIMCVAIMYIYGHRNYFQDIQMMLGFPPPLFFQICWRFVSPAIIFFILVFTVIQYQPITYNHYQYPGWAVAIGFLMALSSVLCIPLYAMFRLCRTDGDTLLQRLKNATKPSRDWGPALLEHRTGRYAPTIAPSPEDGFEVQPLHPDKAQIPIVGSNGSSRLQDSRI
# [4] = Clearance in human liver microsomes at 0.5 uM incubated up to 30 mins in presence of NADPH by LC-MS/MS method; format: ADME, microsome; details: read-out: CLH
# [5] = biological target: Voltage-gated inwardly rectifying potassium channel KCNH2 (Homo sapiens, UniProt Q12809); assay: Inhibition of human ERG
# Mus musculus = assay: In-vivo binding affinity to GlyT1 in mouse assessed as target occupancy in forebrains dosed intraperitoneally using [3H]N-methyl-SSR504734 as radioligand after 1 hr by liquid scintillation counting method; format: functional; details: ip
# In short: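 Mice dosed i.p. at several doses; forebrain homogenates then tested ex vivo for binding of a GlyT1 radioligand to give target occupancy, with ED50 for 50% occupancy estimated across the dose range.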
# [6] = Oral bioavailability in Sprague-Dawley rat at measured after 8 to 24 hrs by LC-MS/MS method; format: ADME, organism-based; details: in vivo
# [7] = fCmax in Sprague-Dawley rat brain at 2 mg/kg, ip measured after 8 to 24 hrs by LC-MS/MS method; format: ADME, organism-based; details: in vivo
# [8] = Oral bioavailability in dog; format: ADME, organism-based, Canis lupus familiaris; details: in vivo
# [9] = biological target: T2, Sodium- and chloride-dependent glycine transporter 1 (Homo sapiens) (UniProt P48067); assay: Competitive inhibition of GlyT1c (unknown origin) expressed in Xenopus laevis oocytes clamped at -60 mV assessed as reduction in glycine-induced membrane currents at 300 nM pre-treated with glycine for 1 min followed by compound dosing for 3 mins by two-electrode voltage clamp assay; format: cell-based
# T2 sequence (whole entry): T1 sequence (P48067 whole entry)
# In short: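 Oocytes expressing GlyT1c were stimulated with 10 µM or 3000 µM glycine to evoke transporter current. Compound at 300 nM was added to the glycine solution, and % inhibition of the current was calculated. Mode of inhibition was judged by comparing inhibition at the two glycine levels. Data are mean ± SD, N>4 oocytes.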
# [10] = Ratio of free drug level in brain to plasma of Sprague-Dawley rat at 2 mg/kg, ip measured after 8 to 24 hrs by LC-MS/MS method; format: ADME, organism-based
# Cytochrome P450 3A4 = Cytochrome P450 3A4 (Homo sapiens, UniProt P08684); assay: Inhibition of CYP3A4 in human liver microsomes in presence of NADPH regeneration mixture using luciferin IPA-OH substrate by P450-Glo assay; format: ADME
# [11] = Permeability in MDCK2-MDR1 cells at 1 uM incubated fro 1 hr by LC-MS/MS method; format: ADME, cell-based, Canis lupus familiaris; details: dog, MDCK-MDR1; read-out: permeability
# [12] = Solubility in water; format: physicochemical
# Chain of Cytochrome P450 3A4 (P08684 whole entry): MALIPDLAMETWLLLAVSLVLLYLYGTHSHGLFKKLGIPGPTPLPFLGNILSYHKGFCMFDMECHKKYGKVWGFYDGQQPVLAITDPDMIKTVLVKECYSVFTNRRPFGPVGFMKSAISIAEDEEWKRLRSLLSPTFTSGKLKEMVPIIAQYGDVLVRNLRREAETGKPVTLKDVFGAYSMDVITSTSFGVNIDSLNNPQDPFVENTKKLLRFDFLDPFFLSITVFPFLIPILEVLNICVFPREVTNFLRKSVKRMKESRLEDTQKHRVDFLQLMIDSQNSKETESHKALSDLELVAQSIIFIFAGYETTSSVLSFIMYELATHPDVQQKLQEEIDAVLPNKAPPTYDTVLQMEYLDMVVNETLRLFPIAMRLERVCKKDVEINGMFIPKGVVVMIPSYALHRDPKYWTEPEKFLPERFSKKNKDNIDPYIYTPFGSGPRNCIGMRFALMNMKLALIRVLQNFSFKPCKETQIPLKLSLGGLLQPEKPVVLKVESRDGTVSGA
# Chain of Voltage-gated inwardly rectifying potassium channel KCNH2 (Q12809 whole entry): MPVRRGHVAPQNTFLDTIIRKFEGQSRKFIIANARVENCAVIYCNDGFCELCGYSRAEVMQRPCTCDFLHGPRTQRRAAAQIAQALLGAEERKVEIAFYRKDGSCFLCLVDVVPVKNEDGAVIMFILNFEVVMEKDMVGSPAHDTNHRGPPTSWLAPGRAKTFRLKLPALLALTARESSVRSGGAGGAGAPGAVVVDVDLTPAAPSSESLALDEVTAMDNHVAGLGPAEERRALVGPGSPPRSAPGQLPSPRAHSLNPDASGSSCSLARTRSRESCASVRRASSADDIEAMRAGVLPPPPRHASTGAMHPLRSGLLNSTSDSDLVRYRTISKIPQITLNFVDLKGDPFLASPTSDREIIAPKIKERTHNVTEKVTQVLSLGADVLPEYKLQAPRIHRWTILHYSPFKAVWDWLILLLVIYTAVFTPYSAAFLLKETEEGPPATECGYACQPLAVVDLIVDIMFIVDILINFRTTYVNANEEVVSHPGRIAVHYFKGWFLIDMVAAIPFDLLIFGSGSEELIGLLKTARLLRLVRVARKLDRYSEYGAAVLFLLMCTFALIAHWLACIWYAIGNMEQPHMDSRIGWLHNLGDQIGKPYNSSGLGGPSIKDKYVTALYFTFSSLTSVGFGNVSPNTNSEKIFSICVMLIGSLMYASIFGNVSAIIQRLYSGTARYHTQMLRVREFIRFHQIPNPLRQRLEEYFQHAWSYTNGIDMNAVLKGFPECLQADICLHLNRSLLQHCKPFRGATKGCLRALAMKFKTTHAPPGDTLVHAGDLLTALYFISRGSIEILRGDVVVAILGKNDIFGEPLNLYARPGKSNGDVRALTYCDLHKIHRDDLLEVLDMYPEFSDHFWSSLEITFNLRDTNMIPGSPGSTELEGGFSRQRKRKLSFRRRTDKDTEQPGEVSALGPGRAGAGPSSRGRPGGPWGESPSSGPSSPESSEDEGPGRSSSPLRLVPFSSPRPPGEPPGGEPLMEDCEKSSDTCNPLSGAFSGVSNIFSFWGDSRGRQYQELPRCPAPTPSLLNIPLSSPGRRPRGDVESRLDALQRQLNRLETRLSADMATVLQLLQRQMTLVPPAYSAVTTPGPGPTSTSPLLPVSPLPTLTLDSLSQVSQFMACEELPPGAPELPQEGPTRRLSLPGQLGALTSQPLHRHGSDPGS
microsomal CLint at 0.5 µM [2] [µL/min/mg],Ki [3] [nM],microsomal CLint at 0.5 µM [4] [µL/min/mg],SMILES,ED50 (Mus musculus) [mg/kg],other results
66,44,< 23,CCCS(=O)(=O)NC1CN(c2ccc3c(c2)[C@@H](Cc2ccccc2)[C@@H](N2CCC2)CO3)C1 (relative stereo),–,"efflux ratio at 1 h, 1 µM [1]: 0.9"
33,28,< 23,CCCS(=O)(=O)N[C@@H]1CCN(c2ccc3c(c2)[C@@H](Cc2ccccc2)[C@@H](N2CCC2)CC3)C1=O,–,"efflux ratio at 1 h, 1 µM [1]: 1.6; IC50 [5]: 4500 nM"
–,1.1,–,Cn1cnc(S(=O)(=O)NCCOc2ccc3c(c2)[C@@H](Cc2ccc(Cl)cc2)[C@@H](N)CC3)c1 (relative stereo),–,–
–,1.2,–,CN[C@H]1CCc2ccc(OCCNS(=O)(=O)CC3CC3)cc2[C@H]1Cc1ccccc1,1.4,bioavailability [6]: 22%; fCmax [7]: 2.3 nM
10,2.6,36,Cn1cnc(S(=O)(=O)NCCOc2ccc3c(c2)[C@@H](Cc2ccc(Cl)c(Cl)c2)[C@@H](N)CC3)c1 (relative stereo),> 20,–
–,3,–,Cn1cnc(S(=O)(=O)NCc2ccc3c(c2)[C@@H](Cc2ccccc2)[C@@H](N2CCC2)CC3)c1 (relative stereo),1.8,bioavailability [6]: 51%; bioavailability [8]: 75%
42,2.6,< 23,CCCS(=O)(=O)NC1CN(c2ccc3c(c2)[C@@H](Cc2ccccc2)[C@@H](N2CCC2)CC3)C1,–,"efflux ratio at 1 h, 1 µM [1]: 1.4; IC50 [5]: 6800 nM"
450,3,620,CCCS(=O)(=O)NCCOc1ccc2c(c1)C(C1(c3ccc(Cl)cc3)CCC1)NCC2 (stereo not drawn),–,inhibition [9]: Active; bioavailability [6]: 7%; Kp uu [10]: 0.54; IC50 (Cytochrome P450 3A4): 620 nM
125,69,69,Cn1cnc(S(=O)(=O)NCCOc2ccc3c(c2)[C@@H](Cc2ccccc2)[C@@H](NCC(F)(F)F)CC3)c1 (relative stereo),–,"efflux ratio at 1 h, 1 µM [1]: 1.4"
343,124,130,Oc1ccc2c(c1)C(C1(c3ccc(Cl)cc3)CCC1)NCC2 (stereo not drawn),–,inhibition [9]: Active; bioavailability [6]: < 1%; IC50 (Cytochrome P450 3A4): > 10000 nM
130,18,< 23,O=S(=O)(CC1CC1)NC1CN(c2ccc3c(c2)[C@@H](Cc2ccccc2)[C@@H](N2CCC2)CO3)C1 (relative stereo),–,"efflux ratio at 1 h, 1 µM [1]: 1; IC50 [5]: 11400 nM"
–,75,–,Cn1cnc(S(=O)(=O)NCCOc2ccc3c(c2)[C@@H](Cc2ccccc2Cl)[C@@H](N)CC3)c1 (relative stereo),–,–
37,3.3,277,Cn1cnc(S(=O)(=O)NCCOc2ccc3c(c2)[C@@H](Cc2ccccc2)[C@@H](N2CCC2)CO3)c1,–,"efflux ratio at 1 h, 1 µM [1]: 3.5"
49,1.2,44,Cn1cc(S(=O)(=O)NCCOc2ccc3c(c2)[C@@H](Cc2ccc(Cl)c(Cl)c2)[C@@H](N)CC3)cn1 (relative stereo),> 20,fCmax [7]: 0.2 nM
39,141,25,CS(=O)(=O)NCCOc1ccc2c(c1)[C@@H](Cc1ccc(Cl)c(Cl)c1)[C@@H](N)CC2 (relative stereo),–,–
137,2.6,113,O=S(=O)(CC1CC1)NCCOc1ccc2c(c1)[C@@H](Cc1ccccc1)[C@@H](N1CCC1)CC2,0.5,"efflux ratio at 1 h, 1 µM [1]: 1.6; IC50 [5]: 80 nM; bioavailability [6]: 8%; Kp uu [10]: 0.8; fCmax [7]: 9.9 nM"
–,–,–,CCCS(=O)(=O)NCc1ccc2c(c1)[C@@H](Cc1ccccc1)[C@@H](NC)CC2 (relative stereo),2,–
17,35,95,CCCS(=O)(=O)NCCOc1ccc2c(c1)[C@@H](Cc1ccc(Cl)c(Cl)c1)[C@@H](N)CC2 (relative stereo),–,inhibition [9]: Active; bioavailability [6]: 31%; Kp uu [10]: 0.05; IC50 (Cytochrome P450 3A4): > 10000 nM
–,0.8,–,Cn1cnc(S(=O)(=O)NCCOc2ccc3c(c2)[C@@H](Cc2cccc(C(F)(F)F)c2)[C@@H](N)CC3)c1 (relative stereo),–,–
302,–,122,CCCS(=O)(=O)NCc1ccc2c(c1)[C@@H](Cc1ccccc1)[C@@H](N1CCC1)CC2 (relative stereo),–,–
49,32,55,N[C@H]1CCc2ccc(OCCNS(=O)(=O)C3CCC3)cc2[C@H]1Cc1ccc(Cl)c(Cl)c1 (relative stereo),–,–
–,1.2,–,Cn1cnc(S(=O)(=O)NCCOc2ccc3c(c2)[C@@H](Cc2cc(F)cc(Cl)c2)[C@@H](N)CC3)c1 (relative stereo),–,–
35,136,173,CCCCS(=O)(=O)NCCOc1ccc2c(c1)[C@@H](Cc1ccc(Cl)c(Cl)c1)[C@@H](N)CC2 (relative stereo),–,–
40,660,78,N[C@H]1CCc2ccc(OCCNS(=O)(=O)c3ccccc3)cc2[C@H]1Cc1ccc(Cl)c(Cl)c1,–,–
–,1.5,–,Cn1cnc(S(=O)(=O)NCCOc2ccc3c(c2)[C@@H](Cc2cccc(Cl)c2)[C@@H](N)CC3)c1 (relative stereo),15,–
239,940,940,O=S(=O)(CC1CC1)NCCOc1ccc2c(c1)[C@@H](Cc1ccccc1)[C@@H](N1CCC1)CO2 (relative stereo),–,–
–,3.6,–,Cn1cnc(S(=O)(=O)NCCOc2ccc3c(c2)[C@@H](Cc2ccccc2)[C@@H](N)CC3)c1 (relative stereo),–,–
25,5.7,92,N[C@H]1CCc2ccc(OCCNS(=O)(=O)CC3CC3)cc2[C@H]1Cc1ccc(Cl)c(Cl)c1 (relative stereo),14,–
–,1.2,–,Cn1cnc(S(=O)(=O)NCCOc2ccc3c(c2)[C@@H](Cc2ccccc2)[C@@H](N2CCCC2)CC3)c1,1.6,"Papp at 1 h, 1 µM [11]: 17 ×10⁻⁶ cm/s; solubility [12]: > 1000 µg/mL; efflux ratio at 1 h, 1 µM [1]: 7.2; bioavailability [6]: 29%; fCmax [7]: 2 nM; bioavailability [8]: 49%"
95,163,99,N[C@H]1CCc2ccc(OCCNS(=O)(=O)c3cccs3)cc2[C@H]1Cc1ccc(Cl)c(Cl)c1 (relative stereo),–,–
